Screening data (PubChem)
In the library only some 2.1% were active in any assay of this set; here they are far more common.
EWS-Fli block = inhibitors of EWS/Fli oncoprotein transcriptional activity | A673 NR0B1-luciferase reporter, viability-normalised | inhibition, % at 12.6 µM | 350,000 tested, 0.67% active;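 active means mean inhibition of at least 50% after viability correction, with every replicate also passing that limit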;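 further: firefly luciferase signal divided by Alamar Blue viability fluorescence both relative to DMSO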
EBV LMP1 NFkB = Epstein-Barr LMP1 NF-kappaB reporter inhibition; LMP1-induced NF-kappaB luciferase reporter cells, luminescence; 350,000 tested, 0.69% active; inhibition, % at 12.5 µM; AID 504558; in the data active means inhibition above about 41%;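 further: 0% = neutral control wells and 100% = reference inhibitor control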
PAX8 reporter = lowers PAX8-driven luciferase in RMG-I cells. RMG-I TPO-luciferase reporter, SteadyGlo, 24 h. inhibition, % at 12.6 µM. 360,000 tested, 1.2% active;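 active means mean replicate inhibition at least 60% with every replicate also reaching 60%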;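 further: luciferase light reporting Pax8 driven TPO promoter activity; plate controls were median of neutral control wells for no effect and mitoxantrone controls for full effect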
FN deposit inh = fibronectin deposition inhibition. inhibition, % at 12.6 µM. AID 743247. 350,000 tested, 0.086% active. AH1F fibroblasts, Alexa488-fibronectin deposition fluorescence, overnight;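 active means mean inhibition across replicates of 30% or more, regardless of how many single replicates reach that level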;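 further: positive control wells lacked labelled fibronectin entirely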
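Assay system: AH1F fibroblasts assembling fluorescent fibronectin matrix; Amount: 10000 AH1F cells per well; Buffer or medium: DMEM, 2% serum; Probe or stimulus: Alexa488-fibronectin, 24 nM final in well; Doses: single compound dose, delivered by pin transfer; Incubation: 1 h adhesion, overnight exposure; Measured by: fluorescence 485/525 nm; Read-out: fibronectin deposition inhibition.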
Shn3 inh set2 = reduces Shn3 3'UTR luciferase signal in osteoblasts. 360,000 tested, 0.52% active. Clone20 osteoblast Shn3 3'UTR firefly luciferase, 24 h. inhibition, % at 12.5 µM;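 active means mean inhibition of at least 75% with every replicate also reaching 75%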;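 further: 0% = median of neutral control wells and 100% = pilot-screen positive control compound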
aSyn UTR inh = 5' untranslated region of α-synuclein, MLPCN primary screen | alpha-synuclein 5'UTR reporter, inhibitor activity | inhibition, % (tested at 7.5 µM) | 300,000 tested, 0.82% active; in the data active means inhibition above about 60%;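 further: H4 neuroglioblastoma cells stably carrying SNCA 5'UTR luciferase fusion; 0% = DMSO wells and 100% = positive control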
The depositor's hits bear a star; ? = inconclusive; . = no result shown.

SMILES	EWS-Fli block	EBV LMP1 NFkB	PAX8 reporter	FN deposit inh	Shn3 inh set2	aSyn UTR inh
COC(=O)C1=CN(c2ccc3c(c2)OCO3)C(N)=C(C#N)C1c1cccc(F)c1 (stereo unspecified)	56*	.	-5	3	.	.
CN1C(=O)c2cc(NS(=O)(=O)c3ccc(Cl)cc3)ccc2OC[C@@H]2O[C@@H](CC(=O)N3CCc4ccccc4C3)CC[C@H]21	8	.	33	-12	.	.
COC(=O)[C@]12C[C@H](CC(=O)NCc3ccc(OC)c(OC)c3)C(=O)N(Cc3ccc4c(c3)OCO4)C1=C[C@H](C(C)(C)C)O[C@@H]2C	1	.	79*	-4	.	.
CN1CCN(c2ccc(NC(=O)c3ccc([N+](=O)[O-])o3)cc2Cl)CC1	30	-49	82*	8	90*	?
Cc1ccc(-n2cc(C(=O)c3ccccc3O)cn2)cc1	.	78*	-12	.	-7	14
Cc1ccc(C(=O)Nc2cccc(C(F)(F)F)c2)cc1NC(=O)c1nccn1C	-29	7	3	1	-6	20
CCCCCCCCCCCCCCCC[n+]1cccc(C(=O)N(CC)CC)c1	7	4	64*	14	76	26
COC(=O)c1ccccc1NC(=O)COC(C)=O	.	-6	.	.	3	-13
CCc1nc(SCC#N)c(C#N)cc1C	.	.	.	.	.	69*
COc1ccc(CN(C)C[C@@H]2OCCCC[C@H](C)Oc3ccc(NC(=O)Nc4ccc(C(F)(F)F)cc4)cc3C(=O)N([C@H](C)CO)C[C@H]2C)cc1	71*	.	104*	.	.	.
CCCC#Cc1ccc2c(c1)[C@H]1[C@H](CCN1S(=O)(=O)c1ccc(F)cc1)[C@@H](CO)N2	.	.	.	-18	.	.
CCOc1ccc2ccccc2c1/C=N\NC(=O)OC	-4	-5	141*	-9	6	-13
CO[C@@H]1CN(C)C(=O)c2ccc(NC(C)=O)cc2OC[C@H](C)N(S(=O)(=O)c2cn(C)cn2)C[C@H]1C	-7	.	-15	-1	.	.
Cc1ccc(S(=O)(=O)n2cccc2/C=C/[N+](=O)[O-])cc1	18	36	8	-1	94*	.
CCCN1CCC(N(CCc2ccccc2)Cc2ccccc2)CC1	-2	-13	1	12	-3	-23
CN(C)c1ccc(CNC(=O)C2(C)Cc3c(-c4ccc5c(c4)OCO5)ccnc3O2)cc1 (stereo unspecified)	59*	.	26	6	3	.
O=C(C[C@@H]1CC[C@@H](NC(=O)Nc2cc(F)ccc2F)[C@@H](CO)O1)Nc1ccccc1	-2	.	.	.	.	.
C[C@@H]1CN([C@@H](C)CO)C(=O)c2cc(NS(=O)(=O)c3cn(C)cn3)ccc2O[C@@H](C)CCCCO[C@@H]1CN(C)C(=O)C1CCCCC1	-12	.	-10	.	.	.
COCCn1c(SCC(=O)c2c(-c3ccccc3)n(C)c3ccccc23)nnc1-c1ccncc1	.	1	29	0	-31	13
O=C(c1ccccc1)c1cc([N+](=O)[O-])ccc1N1CCCC1	.	-5	7	-3	4	15
C=C(C(=O)c1ccccc1)C(NC(C)(C)C)c1ccccc1 (stereo unspecified)	43	91*	81*	19	37	.
O=C(/C=C/c1cccc([N+](=O)[O-])c1)n1cnc2ccccc21	65*	7	19	-3	92*	-41
O=C(CCS(=O)(=O)c1ccccc1)Nc1nc2ccc(F)cc2s1	7	-13	107*	-11	23	-10
Cc1cccc(C(=O)N[C@H](C(=O)Nc2nc(C)cs2)C(C)C)c1	2	-2	3	4	-7	-2
CN1CCN(C(=O)C[C@H]2C=C[C@H](NC(=O)Cc3ccccn3)[C@H](CO)O2)CC1	-4	.	-8	18	.	.
SMILES	EWS-Fli block	EBV LMP1 NFkB	PAX8 reporter	FN deposit inh	Shn3 inh set2	aSyn UTR inh
C[C@@H]1CN([C@@H](C)CO)C(=O)c2cc(NC(=O)Nc3ccc(C(F)(F)F)cc3)ccc2O[C@@H](C)CCCCO[C@@H]1CN(C)Cc1ccc2c(c1)OCO2	0	.	101*	-16	.	.
C[C@@H]1CN([C@@H](C)CO)C(=O)c2cc(C#CC3CCCCC3)cnc2O[C@@H]1CN(C)S(=O)(=O)c1ccccc1	12	.	.	.	.	.
C[C@H]1CN([C@@H](C)CO)C(=O)c2cc(C#CC3(O)CCCC3)cnc2O[C@H]1CN(C)C(=O)Cc1cccnc1	0	.	-18	-14	.	.
Cc1c2cnn(CC(=O)O)c(=O)c2c(C)n1Cc1ccccc1	11	-7	-31	1	-26	12
CN(c1ccccc1)S(=O)(=O)c1cccc(NC(=O)c2ccc3ncsc3c2)c1	12	-1	9	-8	88*	-1
C[C@@H]1CCCCO[C@H](CN(C)C(=O)Nc2ccc(F)cc2)[C@@H](C)CN([C@@H](C)CO)C(=O)c2cc(NC(=O)Nc3ccc(C(F)(F)F)cc3)ccc2O1	-1	.	95*	.	.	.
CCC(=O)N(C)C[C@@H]1Oc2ncc(-c3ccccc3C)cc2C(=O)N([C@H](C)CO)C[C@H]1C	-7	.	.	4	.	.
COc1ccc(C2Nc3ccccc3C(=O)N2c2ccc(F)cc2)cc1CSc1ccccn1 (stereo unspecified)	-17	-10	136*	-3	-45	-43
Nc1ccc(OC(=O)Nc2ccc(O)cc2)cc1	33	29	-44	-4	14	91*
COc1ccc(NC(=O)c2c(Nc3ccccc3)sc(C(=O)c3ccc(F)cc3)c2N)cc1	.	25	89*	-1	45	30
Cc1cc(C2=NNC(=NC3CC3)SC2)c(C)n1Cc1ccco1	72*	79*	6	1	38	.
CC(=O)N1CCN(c2ccc(NC(=O)c3ccc(Br)o3)cc2Cl)CC1	-61	-7	-14	0	.	-51
Cc1ccc(C(=O)Nc2cnc3ccccc3c2)cc1	.	79*	90*	1	86*	103*
O=Cc1nccc2ccccc12	19	-3	22	-2	-3	.
O=C(C[C@H]1CC[C@H](NC(=O)c2ccncc2)[C@H](CO)O1)NCC1CCCCC1	1	.	-12	-3	.	.
